Screening results (PubChem)
Shown are actives, neighbours in structure and some others; about 2.5% of the full set was active somewhere.
NTR1 ag – agonists of human NTR1, primary screen, imaging, U2OS cells, beta-arrestin-GFP, high content | NTR1-U2OS beta-arrestin-GFP spot imaging, agonist mode | activation, % at 20 µM | 0.17% of 330,000 active;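 active means activation at or above 40% of the spot to cytoplasm intensity ratio, with at least 20 cells analyzed; inconclusive means wells under 20 cells, flagged as cytotoxic or low count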;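 further: 0% = DMSO without peptide and 100% = 100 nM NTR1 peptide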
Exocytosis inh – LAMP-1 surface exposure blockers, TALL-104 cells – cell-based, flow cytometry, MLPCN library, primary screen | TALL-104 LAMP-1 surface exposure; cells stimulated with thapsigargin and PMA | inhibition, % at 10 µM | 0.66% of 360,000 active | AID 651702, 2012;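 active means inhibition above about 55%, limit read from the data; inconclusive means no clear call, values can overlap the other calls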
HGIII-sPLA2 inh – human group III sPLA2 inhibitors, primary screen, biochemical, QFRET, BODIPY PC-A2 liposome substrate | Group 3 secretory phospholipase A2 (Homo sapiens), Q9NZ20 | QFRET BODIPY PC-A2 liposome hydrolysis, fluorescence | inhibition, % at 12.2 µM | 0.56% of 370,000 active | AID 743126, 2013;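 active means inhibition above mean plus 3 SD of compounds lying within the high and low control bounds, cut at about 19% in these data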;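 further: 0% = median of test compound wells and 100% = no enzyme DMSO wells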
Target sequence (Q9NZ20 whole entry, looked up): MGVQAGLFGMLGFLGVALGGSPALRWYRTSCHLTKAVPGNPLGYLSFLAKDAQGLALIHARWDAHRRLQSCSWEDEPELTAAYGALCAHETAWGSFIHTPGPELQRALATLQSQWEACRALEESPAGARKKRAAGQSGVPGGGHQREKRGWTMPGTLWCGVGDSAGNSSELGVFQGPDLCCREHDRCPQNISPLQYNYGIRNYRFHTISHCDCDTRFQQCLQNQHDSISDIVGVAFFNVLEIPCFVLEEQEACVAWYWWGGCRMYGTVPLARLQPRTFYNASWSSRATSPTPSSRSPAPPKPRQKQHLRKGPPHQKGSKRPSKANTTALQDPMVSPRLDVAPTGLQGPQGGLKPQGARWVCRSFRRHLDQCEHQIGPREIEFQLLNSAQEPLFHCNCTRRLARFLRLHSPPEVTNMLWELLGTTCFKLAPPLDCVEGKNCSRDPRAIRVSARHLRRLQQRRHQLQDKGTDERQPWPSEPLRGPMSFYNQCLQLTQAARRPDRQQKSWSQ
MC4R antag cAMP – MC4R antagonists of cAMP signaling, primary screen, cell-based, TR-FRET, antagonist arm of biased-ligand search. inhibition, % at 6.5 µM. 0.48% of 360,000 active. MC4R-expressing cells, MTII-stimulated cAMP, LANCE TR-FRET. Melanocortin receptor 4 (Homo sapiens), P32245;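 active means inhibition above its plate's cutoff, the mean of tested wells on that plate plus 3 SD, cut at about 29% in these data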;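 further: 0% = Melanotan II alone and 100% = Melanotan II plus saturating MCL0020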
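Material – human MC4R-expressing U2OS cells · Repeats – no replicates · Detection – TR-FRET with Eu-cAMP and labeled anti-cAMP, 671 nm · Times – compound 30 min, challenge 1 h, detection 1 h · Compound – single nominal compound dose of 6.5 µM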
MC4R barr agon – MC4R agonists recruiting beta-arrestin, primary screen, cell-based, luminescence, agonist arm of biased-ligand search. Melanocortin receptor 4 (Homo sapiens), P32245. U2OS MC4R beta-arrestin complementation; percent of melanotan II response, DMSO zero. activation, % at 8.9 µM. 0.98% of 360,000 active. AID 540308, 2011;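 active means activation above a per-plate cutoff, the mean activation of sample wells on that plate plus 3 SD, cut at about 8% in these data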
A1 inh – caspase 3/7 activation in MEF A1-2A-BIM cells, primary screen, A1 inhibitor project, cell-based, luminescence, HTS; Caspase-Glo 3/7 luminescence, 3 h; percent of clofoctol response, vehicle zero; caspase activation, % (test concentration not listed); 0.066% of 330,000 active;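 active means over half of replicate activation scores above 10%, or exactly half above 10 with the replicate mean above 10; inconclusive means replicate mean below 10 yet half the replicates above 10; inactive means over half of replicates below 10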
Active calls of the source: *; ? = inconclusive; / = no result given.

SMILES	NTR1 ag	Exocytosis inh	HGIII-sPLA2 inh	MC4R antag cAMP	MC4R barr agon	A1 inh
COc1ccc(-c2cc(C(F)(F)F)nc(S(C)(=O)=O)n2)cc1	17.4	39.6	-2.0	3.6	-4.1	0.2
O=C(NC1=NCCS1)c1ccccc1	0.2	-3.0	3.1	13.9	0.6	-0.6
CCN(C[C@H]1[C@@H](c2ccc(C3=CCCC3)cc2)[C@H](CO)N1C(=O)c1cccnc1)S(=O)(=O)c1ccccc1[N+](=O)[O-]	/	/	-16.1	/	/	/
NC(Cc1ccc(Cl)cc1)c1csc(NC(=O)NCC2CCCCC2)n1 (stereo not given)	/	13.5	11.8	7.9	8.5*	/
COCC(C)NC(=O)CCS(=O)(=O)c1nc(-c2ccc(OC)cc2)cc(C(F)(F)F)n1 (stereo not given)	15.2	77.5*	-0.5	9.9	-1.0	-0.1
S=C(NCc1ccccc1)NCc1ccc(CNC(=S)NCc2ccccc2)cc1	1.9	4.2	-54.1	5.8	-2.4	0.4
CN(CCOC(=O)CC1C=CCC1)C1CN(Cc2cn(Cc3ccccc3Cl)nn2)S(=O)(=O)C1 (stereo not given)	/	/	-5.7	/	/	/
COc1cc(NC(=O)c2cc(-c3cccnc3)nc3ccc(Br)cc23)cc(OC)c1	5.9	-28.0	1.7	3.1	8.2*	0.2
COc1cccc(/C=C2\CC3(OC(=O)C(C)(C)C)CCCN2C3)c1 (stereo not given)	/	/	-3.1	/	/	/
O=C(NCC1OCCc2ccccc21)c1ccc(NC(=O)c2cccc(Br)c2)cc1 (stereo not given)	-1.5	-4.3	-2.5	16.1	9.5*	0.5
Cc1cc(NC(=O)CSc2nc3sc4c(c3c(=O)n2C)CCCC4)no1	-1.1	-1.6	2.3	10.8	0.9	0.0
C=CCn1c(SCC(=O)Nc2cc(C)on2)nc2sc3c(c2c1=O)CCCC3	1.3	0.7	1.3	3.0	-2.5	0.3
Cc1ccccc1OCC(=O)N/N=C/c1cn(C)c2ccccc12	11.6	-3.8	-10.7	3.7	1.5	1.3
O=S(=O)(O)c1cc(O)c2cc(Nc3ccccc3)ccc2c1	/	-3.2	5.6	13.2	-0.2	/
CCOc1cc(/C=N/NC(N)=S)cc(Br)c1OCc1ccccc1C	42.1*	1.3	/	4.7	3.4	2.0
O=C(N/N=C/c1ccco1)c1cc(Br)ccc1OCc1ccccc1	2.1	-2.5	-3.0	2.8	9.4*	-1.4
O=C(NC1CCCC1)c1cccc2c1C(=O)c1ccc(/C=C/c3ccccc3)cc1S2(=O)=O	1.6	3.0	4.6	-0.6	0.8	40.2*
CCCOc1ccc(C(=O)NNC(=S)NC(C)=O)cc1	-0.6	2.2	8.8	-2.6	-4.6	-0.3
COc1ccc([N+](=O)[O-])cc1C1NN=C(c2ccccc2O)S1 (stereo not given)	3.9	0.7	-1.2	2.5	10.5*	-0.7
O=C(Nc1ccc(-c2csc(Nc3ccccc3)n2)cc1)c1ccccc1	0.8	12.8	1.8	15.9	3.7	1.0
COC(=O)c1ccc(NC(=O)CCN2CCN(CCC(=O)Nc3ccc(C(=O)OC)cc3)CC2)cc1	4.6	1.7	-6.9	5.2	-0.5	-1.7
COc1ccc(C(=O)OCC(=O)NCCCc2ccccc2)c(OC)c1	0.3	7.6	-1.3	1.9	-1.4	0.7
CCOC(=O)C1=C(Cc2ccc(OC)cc2)C(=O)c2ccccc2C1=O	/	105.2*	/	-5.5	-0.3	/
COc1ccccc1N(CC(=O)Nc1ccc2c(c1)OCCO2)S(C)(=O)=O	-1.4	5.4	0.1	10.6	-0.9	-0.1
COc1ccc(N(C)S(=O)(=O)c2cccc(C(=O)Nc3ccc(OC)nc3)c2)cc1	-1.6	/	-5.9	/	/	1.1
SMILES	NTR1 ag	Exocytosis inh	HGIII-sPLA2 inh	MC4R antag cAMP	MC4R barr agon	A1 inh
N#Cc1c(N2CCCC2)nc(N)c2c(N)nc(N3CCCC3)cc12	0.6	60.4*	-3.7	-30.6	0.7	1.3
Oc1c(C=C2N=c3ccccc3=N2)sc(=S)n1-c1ccc2ccccc2c1	1.4	59.0*	-2.0	7.1	0.6	-0.8
COc1cc(/C=C2\CCC/C(=C\c3ccc(O)c(OC)c3)C2=O)ccc1O	56.4*	16.1	5.0	12.7	29.8*	0.9
CCN(CC)C(=O)CC[C@H]1CC[C@]2(CCCN(C(=O)C3CCCC3)C2)O1	/	/	12.8	/	/	/
CCCCn1c(/C=C/c2ccco2)nc2ccccc21	0.7	-1.1	-3.3	10.3	0.7	-0.2
O=C(/C=C/c1ccccc1)NCC(=O)N/N=C/c1ccco1	1.6	76.2*	-5.7	0.6	-4.2	-0.7
CCN(CC)CCN(C(=O)/C=C/c1cccs1)c1nc2ccc(C)cc2s1	9.6	3.8	3.4	-6.0	0.1	0.7
CN(CC1CCN(CCc2cccc(C(F)(F)F)c2)CC1)C(=O)c1ccc(F)cc1	-0.6	48.2	-20.2	-4.4	0.1	1.3
O=[N+]([O-])c1c(Nc2ccccc2O)cc(Cl)c2nonc12	0.1	60.6*	-43.0	-56.2	-5.3	0.7
COC(=O)[C@]12C[C@H](CC(=O)N3CCSCC3)C(=O)N(Cc3ccccc3)C1=C[C@H](C1CCCC1)O[C@@H]2C	/	/	14.3	/	/	/
CC(C)Cn1c(=O)cc(N2CCN(c3cccc(C(F)(F)F)c3)CC2)[nH]c1=O	/	/	3.1	/	/	/
COC(=O)[C@H](C(C)C)N(CCCc1cn(Cc2ccccc2)nn1)S(=O)(=O)c1ccccc1Br	/	/	-17.4	/	/	/
O=C(CBr)c1ccc([N+](=O)[O-])c(CS(=O)(=O)c2ccc(Cl)cc2)c1	1.7	5.6	5.9	34.4*	-3.1	0.3
S=C(Nc1ccc(Cl)c(Cl)c1)NC1CCN(Cc2ccccc2)CC1	20.9	24.5	-23.4	3.9	22.2*	-0.3
O=C(NCCN1CCN(c2ccccc2)CC1)c1ccc2c(c1)[nH]c(=S)n1c3ccccc3nc21	-1.5	-1.0	4.1	8.3	8.9*	?
O=C1C2C3C=CC(CC3)C2C(=O)N1c1cccc(Br)c1 (stereo not given)	-1.4	1.4	-2.7	3.0	-0.4	-1.3
COc1ccc2oc(=O)c(C(=O)Nc3ccccc3O)cc2c1	1.3	-2.9	-5.4	0.1	7.2	-7.4
COc1ccccc1N(C(=O)CCl)c1cn(C(C)=O)c2ccccc12	6.3	27.4	-6.8	5.9	8.6*	0.4
O=C(c1ccc(Cl)cc1)c1c[nH]c(C(=O)NNc2cccc(Cl)n2)c1	1.6	-0.1	10.1	-2.4	8.3*	-0.3
CN(C)C(=O)/C=C\c1cn(-c2ccccc2)nc1-c1ccc2c(c1)OCCO2	0.2	-4.0	-10.9	9.8	-0.4	0.8
C=CCOc1ccc(/C=C2\SC(=Nc3cccnc3)NC2=O)cc1	1.4	-2.6	-20.0	7.1	-2.9	0.3
COC(=O)C1CN(Cc2cn(Cc3ccccc3)nn2)CCS(=O)(=O)N1Cc1ccc(F)cc1 (stereo not given)	/	/	7.8	/	/	/
